Laboratory results reported in ChEMBL document CHEMBL2434964, “Novel 1H-pyrrolo[2,3-b]pyridine derivative nortopsentin analogues: synthesis and antitumor activity in peritoneal mesothelioma experimental models” (J Med Chem, 2013).
Activity calls are given as the source filed them. The rule behind the calls is not given here.

Legend:
[1] = Cell cycle arrest in human Meso2 cells assessed as accumulation at G2/M phase at IC50 after 72 hrs by propidium iodide staining-based FACS-flow cytometry relative to control; assay type: functional
[2] = (§1) Cytotoxicity against human STO cells assessed as growth inhibition after 72 hrs by MTS assay; assay type: functional, cell-based
Summary of the method: (§2)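 Log-phase cells, 4500 per well, plated 24 h, then given 0.1–100 μM compound for 72 h; vehicle (DMSO) controls. MTS read-out at 490 nm as % of DMSO-treated cells. IC50 taken graphically from the dose-response curve. Eight replicates; mean ± SD of at least three independent experiments.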

STO [3] = assay: as §1; assay type: functional, cell-based; summary of the method: as §2
[4] = (§3) Cytotoxicity against human cells Meso2 assessed as growth inhibition after 72 hrs by MTS assay; assay type: functional, cell-based; conditions: Meso2, 72 h; summary of the method: as §2
Homo sapiens = species: Homo sapiens; assay: as §3; assay type: functional, cell-based; summary of the method: as §2
[5] = Cytotoxicity against human W138 cells assessed as growth inhibition after 72 hrs by MTS assay; assay type: cell-based; conditions: WI-38, 72 h; summary of the method: as §2
[6] = Antitumor activity against human STO cells xenografted in athymic nude mouse assessed as tumor volume inhibition at 25 mg/kg, ip qd for 4 to 5 days per week for 3 weeks measured on day 17 post dose; assay type: functional; conditions: route intraperitoneal
Summary of the method: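 Female athymic Swiss nude mice, 8-10 weeks old; 10⁷ exponentially growing STO cells injected s.c. into right flank. Dosing i.p. qdx4-5/wx3w, starting the day after cell injection. Tumor volume = d²xD/2. TVI% = 100-(mean TV treated/mean TV control x 100), read 17 days after end of treatment (day 35). Two-tailed Student's t test.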

[7] = Cell cycle arrest in human STO cells assessed as accumulation at G2/M phase at IC50 after 72 hrs by propidium iodide staining-based FACS-flow cytometry relative to control; assay type: functional
Mus musculus [8] = assay: Toxicity in athymic nude mouse xenografted with human STO cells assessed as body weight loss at 25 mg/kg, ip qd for 4 to 5 days per week for 35 days measured on day 17 post dose; assay type: organism-based; parameters: dose 25 mg/kg, route intraperitoneal; conditions: in vivo, in the assay text read “for 3 weeks measured on day 35” for “for 35 days measured on day 17 post dose”
Summary of the method: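 Female athymic Swiss nude mice bearing s.c. STO flank xenografts (10⁷ cells). Dosing i.p. qdx4-5/wx3w, starting the day after cell injection. Toxicity recorded as % body weight loss and lethal toxicity. Deaths in treated mice before the first control death were counted as toxic.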

Mus musculus [9] = assay: Toxicity in athymic nude mouse xenografted with human STO cells assessed as mortality at 25 mg/kg, ip qd for 4 to 5 days per week for 3 weeks measured on day 17 post dose; assay type: organism-based; parameters: dose 25 mg/kg, route intraperitoneal; conditions: in vivo
Summary of the method: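 Female athymic Swiss nude mice, 8-10 weeks old, given 10⁷ exponentially growing STO cells s.c. in the right flank. Dosing i.p. qdx4-5/wx3w, starting the day after cell injection. Toxicity was scored as body weight loss and lethal toxicity, reported as toxic deaths per treated group (n=8). Deaths in treated mice before the first control death were counted as toxic.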

[10] = target: Cyclin-dependent kinase 1/cyclin B1 (Homo sapiens, UniProt P06493); assay: Inhibition of human recombinant CDK1/cyclin B after 30 mins by fluorescence assay; assay type: protein-complex assay
Sequence of Cyclin-dependent kinase 1/cyclin B1 (P06493 whole entry): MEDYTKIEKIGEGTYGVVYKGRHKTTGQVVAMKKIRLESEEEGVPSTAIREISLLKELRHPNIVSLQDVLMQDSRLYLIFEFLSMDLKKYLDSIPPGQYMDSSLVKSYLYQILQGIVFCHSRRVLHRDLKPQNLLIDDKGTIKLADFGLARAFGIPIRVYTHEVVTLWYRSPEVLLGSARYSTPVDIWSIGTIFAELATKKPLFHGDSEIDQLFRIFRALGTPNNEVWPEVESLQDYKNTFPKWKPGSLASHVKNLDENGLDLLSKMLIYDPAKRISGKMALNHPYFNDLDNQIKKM
Sequence of Cyclin-dependent kinase 1/cyclin B1 (P14635 whole entry, further chain): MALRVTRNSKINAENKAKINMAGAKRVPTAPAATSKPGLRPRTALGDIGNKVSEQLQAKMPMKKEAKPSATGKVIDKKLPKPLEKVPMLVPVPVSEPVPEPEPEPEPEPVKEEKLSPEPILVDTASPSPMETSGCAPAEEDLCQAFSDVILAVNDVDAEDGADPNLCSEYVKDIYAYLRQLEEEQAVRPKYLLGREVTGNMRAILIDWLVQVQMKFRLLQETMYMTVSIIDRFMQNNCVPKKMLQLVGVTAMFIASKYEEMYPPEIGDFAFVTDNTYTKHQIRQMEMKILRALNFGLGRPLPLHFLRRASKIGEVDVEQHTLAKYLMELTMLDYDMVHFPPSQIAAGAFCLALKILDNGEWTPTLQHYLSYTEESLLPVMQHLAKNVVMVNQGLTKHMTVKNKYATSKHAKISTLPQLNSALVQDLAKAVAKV
Summary of the method: (§4)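 Recombinant kinases (CDK1/cyclin B; GSK3β) in Omnia fluorescence assay with peptide substrate, ATP and DTT in kinase buffer, run 30 min at 30°C. Compound range 0.05-50 μM. Fluorescence read at ex 360/em 485 nm. IC50 taken graphically; mean ± SD of three independent experiments.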

[11] = target: Glycogen synthase kinase-3 beta (Homo sapiens, UniProt P49841); assay: Inhibition of human GSK-3 beta after 30 mins by fluorescence assay; summary of the method: as §4
Sequence of Glycogen synthase kinase-3 beta (P49841 whole entry): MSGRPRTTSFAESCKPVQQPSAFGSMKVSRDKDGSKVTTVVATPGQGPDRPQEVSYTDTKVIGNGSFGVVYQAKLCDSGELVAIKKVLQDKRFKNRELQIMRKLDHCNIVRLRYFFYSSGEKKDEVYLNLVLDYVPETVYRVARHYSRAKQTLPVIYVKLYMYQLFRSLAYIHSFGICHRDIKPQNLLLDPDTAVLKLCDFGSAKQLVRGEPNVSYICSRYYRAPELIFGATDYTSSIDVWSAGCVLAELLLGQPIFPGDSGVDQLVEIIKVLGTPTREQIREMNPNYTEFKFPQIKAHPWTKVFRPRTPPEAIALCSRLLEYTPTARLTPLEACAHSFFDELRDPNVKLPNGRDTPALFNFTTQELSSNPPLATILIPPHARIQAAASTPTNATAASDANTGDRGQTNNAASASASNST

[12] = target: Cyclin-dependent kinase 1/cyclin B1 (Homo sapiens) (UniProt P06493+P14635); assay: Inhibition of CDK1/cyclin B in human STO cells using histone H1 as substrate assessed as histone H1 phosphorylation preincubated at IC50 by immunoprecipitate-based densitometric analysis; assay type: cell-based; conditions: TDE = time-dependent effect
Sequence of Cyclin-dependent kinase 1/cyclin B1 (Homo sapiens) (P06493 whole entry, looked up): as the sequence (P06493 whole entry) above
Sequence of Cyclin-dependent kinase 1/cyclin B1 (Homo sapiens) (P14635 whole entry, looked up): as the sequence (P14635 whole entry, further chain) above
Summary of the method: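 STO cells exposed at IC50 for 24, 48 and 72 h, with DMSO controls. Lysates immunoprecipitated with anti-cyclin B1, 4 h at 4°C. Precipitates incubated 20 min at 30°C with 3 μg histone H1, MgCl₂, cold ATP and [γ32P]ATP, pH 7.5. Products run on 12% SDS gel and quantified by densitometry as % of DMSO control.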

STO [13] = assay: Induction of apoptosis in human STO cells assessed as inhibition of survivin phosphorylation at Thr34 at IC50 by Western blotting analysis; assay type: functional, cell-based
[14] = Induction of apoptosis in human Meso2 cells assessed as increase in caspase 3 activation at IC80 after 72 hrs by DEVD-pNA substrate-based spectrofluorometric analysis relative to control; assay type: functional
Summary of the method: (§5)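 Cells exposed 72 h at IC80, with 1% (v/v) DMSO controls. Caspase-9 activity read as LEHD-pNA cleavage and caspase-3 as DEVD-pNA cleavage, by spectrofluorometry (ex 380 nm/em 460 nm), reported as rfu. Mean ± SD of at least three experiments.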

[15] = Induction of apoptosis in human Meso2 cells assessed as increase in caspase 9 activation at IC80 after 72 hrs by LEHD-pNA substrate-based spectrofluorometric analysis relative to control; assay type: functional; summary of the method: as §5
[16] = Induction of apoptosis in human STO cells assessed as increase in caspase 3 activation at IC80 after 72 hrs by DEVD-pNA substrate-based spectrofluorometric analysis relative to control; assay type: functional; summary of the method: as §5
Meso2 [17] = assay: Induction of apoptosis in human Meso2 cells assessed as DNA fragmentation at IC50 by fluorescence microscopy relative to control; assay type: functional, cell-based; conditions: TDE = time-dependent effect
[18] = Induction of apoptosis in human STO cells assessed as increase in caspase 9 activation at IC80 after 72 hrs by LEHD-pNA substrate-based spectrofluorometric analysis relative to control; assay type: functional; summary of the method: as §5
STO [19] = assay: Induction of apoptosis in human STO cells assessed as DNA fragmentation at IC50 by fluorescence microscopy relative to control; assay type: functional, cell-based; conditions: TDE = time-dependent effect
Meso2 [20] = assay: Induction of apoptosis in human Meso2 cells assessed as chromatin condensation at IC50 by fluorescence microscopy relative to control; assay type: functional, cell-based; conditions: TDE = time-dependent effect
STO [21] = assay: Induction of apoptosis in human STO cells assessed as chromatin condensation at IC50 by fluorescence microscopy relative to control; assay type: functional, cell-based; conditions: TDE = time-dependent effect
[22] = Cell cycle arrest in human Meso2 cells assessed as increase in sub-G1 phase accumulation at IC50 after 72 hrs by propidium iodide staining-based FACS-flow cytometry relative to control; assay type: functional
[23] = Cell cycle arrest in human STO cells assessed as increase in sub-G1 phase accumulation at IC50 after 72 hrs by propidium iodide staining-based FACS-flow cytometry relative to control; assay type: functional
[24] = Cell cycle arrest in human Meso2 cells assessed as reduction of cells at G1 phase at IC50 after 48 to 72 hrs by propidium iodide staining-based FACS-flow cytometry relative to control; assay type: functional
[25] = Cell cycle arrest in human STO cells assessed as reduction of cells at G1 phase at IC50 after 48 to 72 hrs by propidium iodide staining-based FACS-flow cytometry relative to control; assay type: functional
[26] = Cell cycle arrest in human Meso2 cells assessed as accumulation at G2/M phase at IC50 after 48 hrs by propidium iodide staining-based FACS-flow cytometry relative to control; assay type: functional
[27] = Cell cycle arrest in human STO cells assessed as accumulation at G2/M phase at IC50 after 48 hrs by propidium iodide staining-based FACS-flow cytometry relative to control; assay type: functional

Row | Structure (SMILES) | Activity [1] [%] | IC50 [2] [µM] | inhibition (STO [3]) | IC50 [4] [µM] | inhibition (Homo sapiens) | IC50 [5] [µM] | inhibition in vivo at 25 mg/kg [6] [%] | Activity [7] [%] | Activity (Mus musculus [8]) [%] | Activity (Mus musculus [9]) | IC50 [10] [µM] | IC50 [11] [µM] | inhibition [12] | inhibition (STO [13]) | Activity (Meso2 [17]) | Activity (STO [19]) | Activity (Meso2 [20]) | Activity (STO [21]) | Activity [22] [%] | Activity [23] [%] | also measured
1 | Cn1cc(-c2nc(-c3cn(C)c4ncccc34)cs2)c2cc(F)ccc21 | 41.9 | 0.43 | Dose-dependent effect | 4.85 | Dose-dependent effect | > 100 | 58 | 41.9 | 7 | Non-toxic | 0.86 | 35.7 | tde | Active | tde | tde | tde | tde | 27.9 | 26.5 | fold change (FC) [14]: 7.8; fold change (FC) [15]: 11.9; fold change (FC) [16]: 10; fold change (FC) [18]: 12; Activity [24]: Active; Activity [25]: Active; Activity [26]: 33.3%; Activity [27]: 33.3%
2 | Cn1cc(-c2nc(-c3c[nH]c4ncccc34)cs2)c2cc(F)ccc21 | 41.9 | 0.49 | Dose-dependent effect | 25.1 | Dose-dependent effect | > 100 | 73 | 41.9 | 4 | Non-toxic | 0.89 | 42.2 | tde | Active | tde | tde | tde | tde | 28.6 | 27.6 | Activity [24]: Active; Activity [25]: Active; Activity [26]: 33.3%; Activity [27]: 33.3%
3 | Cn1cc(-c2csc(-c3c[nH]c4ccc(F)cc34)n2)c2cccnc21 | – | 0.54 | Dose-dependent effect | 13.3 | Dose-dependent effect | 15.4 | – | – | – | – | – | – | – | – | – | – | – | – | – | – | –
